Measured values: ChEMBL document CHEMBL5303300, “EUbOPEN Chemogenomics Library - Multiplex” (2023)
Where “and” joins values, the source holds several entries; their conditions need not be identical. Identical values can stand only once.

Tests used:
Format in all cases: toxicity, cell-based
HEK-293T = assay: Multiplex assay against HEK293T; conditions: human, number of replicates 2
Procedure, shortened: (§1)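 Values for tubulin, mitochondrial-mass and membrane-permeability phenotypes are per cents of cells with healthy nuclei. These cells were identified by CellPathfinder machine-learning gating of live cells that had been stained at seeding with Hoechst33342, BioTracker Green Microtubule Cytoskeleton Dye, MitoTracker Red and Annexin V Alexa Fluor 680 and imaged on a CQ1 microscope at 37°C and 5% CO2 after compound addition. The gating first set Hoechst high-intensity objects apart from normal cells, then split normal cells into healthy, pyknosed or fragmented nuclei, and pyknosed cells into mitotic or apoptotic.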

Fibroblast = assay: Multiplex assay against human fibroblast; conditions: number of replicates 2; procedure, shortened: as §1
U2OS = assay: Multiplex assay against U2OS; conditions: human, number of replicates 2; procedure, shortened: as §1
[1] = 12 h, 1 µM, compound concentration 1 uM
[2] = 12 h, 10 µM, compound concentration 10 uM
[3] = 24 h, 1 µM, compound concentration 1 uM
[4] = 24 h, 10 µM, compound concentration 10 uM
[5] = 48 h, 1 µM, compound concentration 1 uM
[6] = 48 h, 10 µM, compound concentration 10 uM

Compound: CS(=O)(=O)c1ccc(C(=O)Nc2cc(F)cc(COc3ccc(Br)cc3CN3CC[C@H](O)C3)c2)c(Cl)c1.O=CO
- Population Apoptotic (%) (HEK-293T; [1]): 63%
- Population Healthy Nuclei (%) (HEK-293T; [1]): 81% and 82%
- Population Mitotic Cells (%) (HEK-293T; [1]): 45% and 36%
- Population Pyknosed Nuclei (%) (HEK-293T; [1]): 16% and 13%
- Total Cell Count (HEK-293T; [1]): 543 and 646
- Population Apoptotic (%) (HEK-293T; [2]): 68% and 69%
- Population Healthy Nuclei (%) (HEK-293T; [2]): 83% and 84%
- Population Mitotic Cells (%) (HEK-293T; [2]): 31% and 30%
- Population Pyknosed Nuclei (%) (HEK-293T; [2]): 13%
- Total Cell Count (HEK-293T; [2]): 462 and 578
- Population Apoptotic (%) (HEK-293T; [3]): 60% and 50%
- Population Healthy Nuclei (%) (HEK-293T; [3]): 82%
- Population Mitotic Cells (%) (HEK-293T; [3]): 39% and 49%
- Total Cell Count (HEK-293T; [3]): 757 and 913
- Population Apoptotic (%) (HEK-293T; [4]): 70%
- Population Healthy Nuclei (%) (HEK-293T; [4]): 79% and 83%
- Population Mitotic Cells (%) (HEK-293T; [4]): 29%
- Population Pyknosed Nuclei (%) (HEK-293T; [4]): 17%
- Total Cell Count (HEK-293T; [4]): 505 and 555
- Population Apoptotic (%) (HEK-293T; [5]): 34% and 23%
- Population Healthy Nuclei (%) (HEK-293T; [5]): 85%
- Population Mitotic Cells (%) (HEK-293T; [5]): 65% and 76%
- Population Pyknosed Nuclei (%) (HEK-293T; [5]): 3% and 4%
- Total Cell Count (HEK-293T; [5]): 1715 and 1868
- Population Apoptotic (%) (HEK-293T; [6]): 54% and 57%
- Population Healthy Nuclei (%) (HEK-293T; [6]): 85% and 80%
- Population Mitotic Cells (%) (HEK-293T; [6]): 46% and 42%
- Population Pyknosed Nuclei (%) (HEK-293T; [6]): 8% and 10%
- Total Cell Count (HEK-293T; [6]): 633 and 761
- Population Apoptotic (%) (Fibroblast; [1]): 47% and 46%
- Population Healthy Nuclei (%) (Fibroblast; [1]): 54% and 67%
- Population Mitotic Cells (%) (Fibroblast; [1]): 52% and 53%
- Population Pyknosed Nuclei (%) (Fibroblast; [1]): 32% and 19%
- Total Cell Count (Fibroblast; [1]): 177 and 249
- Population Apoptotic (%) (Fibroblast; [2]): 54% and 58%
- Population Fragmented Nuclei (%) (Fibroblast; [2]): 16% and 19%
- Population Healthy Nuclei (%) (Fibroblast; [2]): 51% and 54%
- Population Mitotic Cells (%) (Fibroblast; [2]): 45% and 41%
- Population Pyknosed Nuclei (%) (Fibroblast; [2]): 31% and 26%
- Total Cell Count (Fibroblast; [2]): 197 and 232
- Population Apoptotic (%) (Fibroblast; [3]): 56% and 57%
- Population Fragmented Nuclei (%) (Fibroblast; [3]): 17% and 22%
- Population Healthy Nuclei (%) (Fibroblast; [3]): 55% and 57%
- Population Mitotic Cells (%) (Fibroblast; [3]): 43% and 42%
- Population Pyknosed Nuclei (%) (Fibroblast; [3]): 26% and 20%
- Total Cell Count (Fibroblast; [3]): 195 and 268
- Population Fragmented Nuclei (%) (Fibroblast; [4]): 18%
- Population Healthy Nuclei (%) (Fibroblast; [4]): 57% and 54%
- Population Mitotic Cells (%) (Fibroblast; [4]): 9% and 16%
- Population Pyknosed Nuclei (%) (Fibroblast; [4]): 23% and 22%
- Total Cell Count (Fibroblast; [4]): 187 and 243
- Population Apoptotic (%) (Fibroblast; [5]): 76%
- Population Fragmented Nuclei (%) (Fibroblast; [5]): 21%
- Population Healthy Nuclei (%) (Fibroblast; [5]): 57% and 61%
- Population Mitotic Cells (%) (Fibroblast; [5]): 21% and 23%
- Population Pyknosed Nuclei (%) (Fibroblast; [5]): 20% and 14%
- Total Cell Count (Fibroblast; [5]): 201 and 289
- Population Apoptotic (%) (Fibroblast; [6]): 97%
- Population Fragmented Nuclei (%) (Fibroblast; [6]): 17% and 19%
- Population Healthy Nuclei (%) (Fibroblast; [6]): 54%
- Population Mitotic Cells (%) (Fibroblast; [6]): 2% and 7%
- Population Pyknosed Nuclei (%) (Fibroblast; [6]): 28% and 25%
- Total Cell Count (Fibroblast; [6]): 144 and 211
- Population Healthy Nuclei (%) (U2OS; [1]): 64% and 82%
- Population Hoechst High Intensity Objects (%) (U2OS; [1]): 0%
- Population Mitotic Cells (%) (U2OS; [1]): 20% and 12%
- Population Pyknosed Nuclei (%) (U2OS; [1]): 8% and 13%
- Population Healthy Nuclei (%) (U2OS; [2]): 31% and 70%
- Population Hoechst High Intensity Objects (%) (U2OS; [2]): 0%
- Population Mitotic Cells (%) (U2OS; [2]): 44% and 57%
- Population Pyknosed Nuclei (%) (U2OS; [2]): 21% and 25%
- Population Healthy Nuclei (%) (U2OS; [3]): 82% and 53%
- Population Hoechst High Intensity Objects (%) (U2OS; [3]): 0%
- Population Mitotic Cells (%) (U2OS; [3]): 21% and 46%
- Population Pyknosed Nuclei (%) (U2OS; [3]): 15% and 20%
- Population Healthy Nuclei (%) (U2OS; [4]): 32% and 68%
- Population Hoechst High Intensity Objects (%) (U2OS; [4]): 0%
- Population Mitotic Cells (%) (U2OS; [4]): 20% and 26%
- Population Pyknosed Nuclei (%) (U2OS; [4]): 25% and 28%
- Population Healthy Nuclei (%) (U2OS; [5]): 57% and 85%
- Population Hoechst High Intensity Objects (%) (U2OS; [5]): 0%
- Population Mitotic Cells (%) (U2OS; [5]): 11% and 15%
- Population Pyknosed Nuclei (%) (U2OS; [5]): 18%
- Population Healthy Nuclei (%) (U2OS; [6]): 19% and 52%
- Population Hoechst High Intensity Objects (%) (U2OS; [6]): 0%
- Population Mitotic Cells (%) (U2OS; [6]): 12% and 9%
- Population Pyknosed Nuclei (%) (U2OS; [6]): 44% and 38%
